Assay results of several laboratories.
Target: SRSF protein kinase 3 (SRPK3, Homo sapiens, UniProt Q9UPE1)

N#Cc1ccc(NC(=O)Nc2ccccc2)cc1
inhibition (cell-free assay; competition with immobilised ligand; 25 µM): 90.3%

Cc1ccc(NC(=O)c2ccnc(C(F)(F)F)c2)cc1-c1cc(OCCO)nc(N2CCOCC2)c1
remaining binding (binding; 1 µM): 93%

CC#CC(=O)N1CCC[C@H]1c1nc(-c2ccc(C(=O)Nc3ccccn3)cc2)c2c(N)nccn12
inhibition (enzyme activity; inhibitor; 1 µM): 0%

CCCCC(=O)Nc1ccc(-c2ccc3ncn(CCC)c(=O)c3c2)cn1
remaining binding (binding; competition with immobilised ligand; 0.5 µM): 92%

C=CC(=O)N1CCC[C@@H](n2nc(-c3ccc(Oc4ccccc4)cc3)c3c(N)ncnc32)C1
inhibition (enzyme activity; inhibitor; 1 µM): 16%

C#Cc1cnc(Nc2ccnc(CO)c2)nc1Nc1ccccc1S(C)(=O)=NC#N (centres unmarked)
remaining signal (cell-free assay; 1 µM): 47%

CC(C)S(=O)(=O)c1ccc2nccc(Nc3ccc4sc(C5CCCC5)nc4c3)c2c1
activity vs control (enzyme activity; inhibitor; 1 µM): 110%

CN1CCN(C(=O)c2ccc(NC(=O)Nc3ccc(N(C)c4ccnc(Nc5ccc(CS(C)(=O)=O)cc5)n4)cc3)cc2)CC1
remaining binding (binding; 1 µM): 7.7%
